Compounds with a hit are over-represented: about 0.72% of the library has one in this group of screens.
hIAP inh = human IAP inhibitors, primary screen, biochemical, luminescence, uHTS | AID 2544, 2010 | purified IAP, CDP-Star luminescence, 30 min | 0.12% of 330,000 active | Intestinal-type alkaline phosphatase (Homo sapiens), P09923 | inhibition, % at 10 µM;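 active means inhibition reaching a set limit with compound at 10 µM in the primary screen, cut at about 35% in these data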
Target sequence (P09923 whole entry, looked up): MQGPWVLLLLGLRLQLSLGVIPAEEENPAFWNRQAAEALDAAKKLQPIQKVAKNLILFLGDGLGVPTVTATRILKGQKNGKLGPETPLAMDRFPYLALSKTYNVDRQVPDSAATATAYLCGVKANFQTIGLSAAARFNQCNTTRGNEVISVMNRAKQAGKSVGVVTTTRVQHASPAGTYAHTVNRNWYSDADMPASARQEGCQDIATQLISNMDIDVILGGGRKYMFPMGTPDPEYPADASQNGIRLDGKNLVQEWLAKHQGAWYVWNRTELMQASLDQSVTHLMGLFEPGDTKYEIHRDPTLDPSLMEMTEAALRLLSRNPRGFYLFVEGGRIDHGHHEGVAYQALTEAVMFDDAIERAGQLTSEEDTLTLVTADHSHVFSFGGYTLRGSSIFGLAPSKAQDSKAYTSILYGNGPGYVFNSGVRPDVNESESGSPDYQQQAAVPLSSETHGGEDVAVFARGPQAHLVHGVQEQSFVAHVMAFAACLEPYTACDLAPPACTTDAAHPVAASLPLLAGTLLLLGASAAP
bIAP inh = bovine intestinal alkaline phosphatase inhibitors, primary screen, selectivity assay for TNAP inhibitor project, biochemical, bovine IAP, CDP-star luminescence; inhibition, % at 20 µM; 190,000 tested, under 10 active; AID 1019, 2008; purified bovine IAP, 30 min;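 active means over 50% inhibition of intestinal alkaline phosphatase at 20 µM in the single-dose screen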
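Incubation: 30 min reaction at room temperature / Material: purified bovine intestinal alkaline phosphatase (IAP) enzyme / Input: enzyme at 1/65,000,000 dilution / Dosing: 20 µM single dose / Signal: CDP-star luminescence signal / Reagent: CDP-star chemiluminescent phosphatase substrate, 30 µM final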
mIAP inh = inhibitors of mouse IAP, primary screen, biochemical, luminescence, uHTS. inhibition, % at 10 µM. purified mouse IAP, CDP-Star luminescence, 30 min. intestinal alkaline phosphatase [Mus musculus]. 0.2% of 330,000 active;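 active means inhibition of at least 40% at 10 µM in the primary screen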
mIAP act = activators of mouse IAP, primary screen, biochemical, luminescence, uHTS; intestinal alkaline phosphatase [Mus musculus]; muIAP, CDP-Star luminescence, 30 min; stronger effect = higher value; 1 = vehicle-only enzyme signal, 0 = enzyme-free wells; activation factor at 10 µM; 0.24% of 330,000 active; AID 2805, 2010;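 active means activation factor of at least 2 at 20 µM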
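System: Mouse IAP enzyme | Also added: CDP-Star substrate | Dosing: Compounds dispensed in DMSO | Schedule: 30 min enzyme-substrate-compound incubation at room temperature | Technique: Chemiluminescence readout | Control set: DMSO-only wells and no-enzyme negative control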
hIAP act = human IAP activators, primary screen, biochemical, luminescence, uHTS; AID 2524, 2010; 0.16% of 330,000 active; Intestinal-type alkaline phosphatase (Homo sapiens), P09923; activation factor at 10 µM; purified human IAP, CDP-Star luminescence, 30 min; stronger effect = higher value; 1 = vehicle-only enzyme, 0 = enzyme-free background;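 active means activation factor of the enzyme at least 2-fold when tested at 20 µM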
bIAP act = bovine intestinal alkaline phosphatase activators, primary screen, biochemical, bovine IAP, CDP-star luminescence | purified bovine IAP, 30 min; stronger effect = higher value; fold of DMSO-control signal, blank-subtracted | activation factor at 20 µM | AID 1016, 2008 | alkaline phosphatase, intestinal [Bos taurus] | 0.17% of 200,000 active;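 active means activation factor of 2 or more at 20 µM, a signal rise over negative controls twice the positive control's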
Hits are given with their value; 0 = inactive; - = no result shown.

SMILES | hIAP inh | bIAP inh | mIAP inh | mIAP act | hIAP act | bIAP act
O=C(Nc1ccc(F)c(Cl)c1)Nc1ccc(Cl)cn1 | 0 | 0 | 0 | 0 | 0 | 0
CC(C)C1Cc2c(C#N)c(N)sc(=S)c2CO1 (stereo unspecified) | 0 | 0 | 40 | 0 | 0 | 0
O=C(COC(=O)c1cc(Br)ccc1Cl)NC(=O)NCc1ccccc1 | 0 | 0 | 0 | 0 | 0 | 0
C[C@@H]1CN([C@@H](C)CO)C(=O)Cc2cc(NC(=O)Nc3cccc4ccccc34)ccc2O[C@@H]1CN(C)S(C)(=O)=O | 0 | - | 0 | 2.3 | 0 | -
Cc1cccc(N(C(=O)c2csnn2)C(C(=O)NC2CCCCC2)c2ccncc2)c1 (stereo unspecified) | 0 | - | 0 | 0 | 0 | -
S=C(NCc1cccnc1)Nc1cc(Cl)cc(Cl)c1 | 0 | - | 0 | 2.1 | 0 | -
COc1ccc(S(=O)(=O)N2CCCC2c2cccs2)cc1 (stereo unspecified) | 0 | - | 0 | 0 | 0 | -
CCOc1ccc(-c2n[nH]c(=S)o2)cc1 | 0 | 0 | 44 | 0 | 0 | 0
C=C(C)c1cccc(C(C)(C)NC(=O)NCCCn2ccnc2)c1 | 0 | 0 | 0 | 0 | 0 | 2.3
Cc1c(CCOC(=O)c2cccc([N+](=O)[O-])c2)sc[n+]1CC(=O)c1ccccc1 | 0 | - | 43 | 0 | 0 | 0
COc1ccccc1CC(Cc1nc2ccccc2[nH]1)c1nc2ccccc2[nH]1 (stereo unspecified) | 0 | 0 | 0 | 0 | 0 | 3.6
Cc1ccc(C(C)NC(=S)NCc2ccc(F)cc2)cc1C (stereo unspecified) | 0 | - | 0 | 0 | 0 | -
NC1=NC2(CCN(Cc3ccccc3)CC2)n2c(nc3ccccc32)N1 | 0 | 0 | 0 | 0 | 0 | 3.5
N#CCc1ccc(NC(=O)Nc2cccc3ccccc23)cc1 | 0 | - | 0 | 2.1 | 0 | -
CNc1nc2c(c(=O)[nH]c(=O)n2C)n1CCCc1ccccc1 | 0 | - | 0 | 0 | 0 | -
O=C(NC1CC2CCCC(C1)N2C1CC1)NC12CC3CC(CC(C3)C1)C2 (stereo unspecified) | - | 0 | - | - | - | 3.1
O=C(Oc1ccccc1C(=O)N1CCOCC1)c1ccc(Br)cc1 | 0 | 0 | 0 | 0 | 0 | 2.2
CCN(CC)S(=O)(=O)c1ccc(N2CCN(C)CC2)c(NC(=O)Nc2ccc(C)cc2)c1 | 0 | - | 0 | 2 | 0 | -
Cc1ccc(C(=O)OCC(=O)N(Cc2ccccc2)C(C)C)cc1C | 0 | - | 0 | 0 | 0 | -
CCC1(C)COC(C)(CC(=O)NNC(=O)Nc2ccccc2)OC1 (stereo unspecified) | 0 | 0 | 0 | 0 | 0 | 0
CCOc1ccc(NC(=S)NC(=O)/C=C/c2ccco2)cc1 | 0 | - | 0 | 0 | 0 | -
N#Cc1cc2c(nc1SCc1cccc(Cl)c1)CCCCC2 | 0 | 0 | 41 | 0 | 0 | 0
O=C(Nc1cccc(Cl)c1)c1cc(N=Nc2ccc([N+](=O)[O-])cc2Cl)ccc1O | 38 | - | 0 | 0 | 0 | -
CC(=O)c1cccc(CN2CCC(n3nccc3NC(=O)CCCc3ccccc3)CC2)c1 | 0 | - | 0 | 0 | 0 | -
CN(Cc1ccccc1)C(=O)c1ccc(NC(=O)C2CCN(C(=O)OC(C)(C)C)CC2)cc1 | 0 | - | 0 | 0 | 0 | -
SMILES | hIAP inh | bIAP inh | mIAP inh | mIAP act | hIAP act | bIAP act
Cc1cccc([C@@H]2[C@@H]3C(=O)N(Cc4ccccc4)C(=O)[C@@H]3[C@]3(Cc4ccc(Cl)cc4)C(=O)N(c4cccc(Br)c4)C(=O)N23)c1 | 0 | - | 0 | 0 | 0 | -
COC(=O)CSc1nc2cc3c(cc2cc1C)OCO3 | 0 | 0 | 0 | 0 | 0 | 0
CCc1ccc(CNC(=O)CCS(=O)(=O)Cc2ccc(C)cc2)cc1 | 0 | - | 0 | 0 | 0 | -
Cc1cc(C)n(-c2nc(NCCC(C)C)c3c4c(sc3n2)COC(C)(C)C4)n1 | - | 0 | - | - | - | 2.4
CCCOc1ccc(C(=O)NNC(=S)NC(=O)c2ccccc2)cc1 | 0 | - | 0 | 0 | 0 | -
CCc1cc(Cn2nc(-c3ccccc3)cc2C(=O)NCc2ccc(C)cc2)on1 | 0 | - | 0 | 3.3 | 0 | -
Cc1ccc(NC(=O)Nc2ccc(F)cc2)cc1Cl | 0 | 0 | 0 | 2 | 0 | 0
C/C(=N\Nc1cccc2cccnc12)c1ccccn1 | 0 | 0 | 0 | 0 | 2.1 | 0
COc1cccc(C(=O)Nc2ccc3c(cc2=O)[C@@H](NC(C)=O)CCc2cc(OC)c(OC)c(OC)c2-3)c1 | 0 | - | 0 | 0 | 0 | -
COc1ccc(C(=O)NNC(=S)NC(=O)/C=C/c2cccs2)cc1 | 0 | 0 | 0 | 0 | 0 | 0
Cc1cc(S(=O)(=O)NCc2ccncc2)c(C)cc1Br | 0 | - | 0 | 0 | 0 | -
S=C(NCc1cccnc1)Nc1cccc(Cl)c1 | 0 | 0 | 0 | 0 | 0 | 0
Cn1cc(NC(=O)Nc2ccc(C(F)(F)F)cc2)c(C(F)(F)F)n1 | 0 | - | 0 | 2.9 | 0 | -
COc1ccc(-n2cc(CNCCc3cnc[nH]3)c(-c3cccc(F)c3)n2)cc1 | 0 | 0 | 0 | 0 | 0 | 2.9
COc1ccc(C(=O)NNC(=S)NC(=O)C(C)(C)C)cc1 | 0 | 0 | 0 | 0 | 2.1 | 0
NC1=NC2(CCC(c3ccccc3)CC2)n2c(nc3ccccc32)N1 (stereo unspecified) | 0 | 0 | 0 | 0 | 0 | 2.9
CC(C)n1c(C(O)c2ccc3c(c2)OCO3)nc2ccccc21 (stereo unspecified) | 0 | 0 | 0 | 0 | 0 | 2.6
O=C(N1CCN(c2cccc(Cl)c2)CC1)C1(c2cccs2)CCOCC1 | 0 | 0 | 0 | 0 | 0 | 0
N#CC1=C2SCN(c3ccccc3)CN2C(=O)CC1c1cccs1 (stereo unspecified) | 0 | 0 | 0 | 0 | 0 | 0
CC(=O)Nc1ccc(C2=NN(c3ccccc3)C(c3cccs3)C2)cc1 (stereo unspecified) | 0 | 0 | 0 | 2.3 | 0 | 0
O=c1oc(-c2cccs2)nc2sc3c(c12)CCC3 | 0 | 0 | 0 | 0 | 0 | 0
O=S(=O)(c1ccc2c(c1)OCCO2)N1CCC(n2nnc3cc(F)ccc32)CC1 | 0 | 0 | 0 | 0 | 0 | 2.1
C[C@@H]1CN([C@@H](C)CO)C(=O)Cc2cc(NC(=O)Nc3cccc4ccccc34)ccc2O[C@@H]1CN(C)Cc1ccc(C(F)(F)F)cc1 | 0 | - | 0 | 2.1 | 0 | -
O=C(NNCc1ccc(O)cc1)c1ccccc1Cl | 0 | - | 0 | 0 | 0 | -
CCCOc1ccc(/C=C/C(=O)OCC(=O)N(C)c2c(N)n(Cc3ccccc3)c(=O)[nH]c2=O)cc1OCC | 0 | - | 0 | 0 | 0 | -
CCOc1ccc2ccccc2c1C1NC(=O)N(C)C(C)=C1C(=O)OCCOC (stereo unspecified) | 0 | - | 0 | 0 | 0 | -
Cc1nn(Cc2ccc(Cl)cc2Cl)c(C)c1NC(=O)NC12CC3CC(CC(C3)C1)C2 | 0 | 0 | 0 | 2.12 | 0 | 0
COc1cccc(NC2=NC3(CCCCC3)N=C(N)N2)c1 | 0 | 0 | 0 | 0 | 0 | 4.3
Cc1ccc(-n2ncc3c(N4CCCC(C)C4)ncnc32)c(C)c1 (stereo unspecified) | 0 | - | 44 | 0 | 0 | -
c1ccc(-c2nnc(-c3ccccc3)o2)cc1 | 0 | 0 | 0 | 0 | 0 | 0

Source: PubChem (Sanford-Burnham Center for Chemical Genomics)
